Consider four molecules from ChEMBL document CHEMBL3526053, “Species-dependent uptake of glycylsarcosine but not oseltamivir in Pichia pastoris expressing the rat, mouse, and human intestinal peptide transporter PEPT1” (Drug Metab Dispos, 2012).

Non-standard residues stand in square brackets, D forms with d. Residues, ends and D or L forms follow the SMILES beside them. Sar = CNCC(=O)O

In series [1] the test system is PEPT1. As to the kind of experiment: Ratio of Km for human recombinant PEPT1 expressed in Pichia pastoris GS115 to Km for mouse recombinant PEPT1 expressed in Pichia pastoris GS115. In kind it is ADME. To be noted: not told.
Series [2] can be described thus: Ratio of Km for human recombinant PEPT1 expressed in Pichia pastoris GS115 to Km for rat recombinant PEPT1 expressed in Pichia pastoris GS115. The format is ADME.
Series [3] addresses T1, Solute carrier family 15 member 1 (Oryctolagus cuniculus, UniProt P36836).
T1 sequence (P36836 whole entry): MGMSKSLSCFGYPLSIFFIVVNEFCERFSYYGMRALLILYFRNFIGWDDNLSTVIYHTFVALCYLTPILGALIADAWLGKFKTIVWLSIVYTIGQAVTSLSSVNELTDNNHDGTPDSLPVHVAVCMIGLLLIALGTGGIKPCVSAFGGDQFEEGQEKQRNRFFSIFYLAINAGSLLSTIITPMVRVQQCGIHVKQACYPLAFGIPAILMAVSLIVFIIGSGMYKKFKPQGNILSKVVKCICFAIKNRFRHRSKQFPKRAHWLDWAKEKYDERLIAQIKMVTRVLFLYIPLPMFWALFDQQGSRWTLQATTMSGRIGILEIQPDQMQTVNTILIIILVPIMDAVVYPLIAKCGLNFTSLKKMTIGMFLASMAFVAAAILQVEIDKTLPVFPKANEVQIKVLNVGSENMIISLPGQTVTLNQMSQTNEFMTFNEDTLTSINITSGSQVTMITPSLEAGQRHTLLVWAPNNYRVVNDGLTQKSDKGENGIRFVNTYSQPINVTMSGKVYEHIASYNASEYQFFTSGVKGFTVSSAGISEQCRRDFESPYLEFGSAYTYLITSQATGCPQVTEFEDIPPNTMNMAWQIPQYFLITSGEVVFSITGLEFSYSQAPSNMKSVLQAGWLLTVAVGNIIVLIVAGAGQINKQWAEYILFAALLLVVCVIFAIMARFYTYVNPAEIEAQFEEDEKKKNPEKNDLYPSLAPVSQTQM
As to the kind of experiment: Drug uptake in Xenopus laevis oocytes expressing rabbit PEPT1 measured at pH 5.5 and -60 mV by two-electrode voltage-clamp electrophysiology. In kind it is ADME, cell-based.

Series [4] deals with PEPT1. Description: Drug uptake in Xenopus laevis oocytes expressing sheep PEPT1 measured at pH 5.5 and -60 mV by two-electrode voltage-clamp electrophysiology. The format is ADME, cell-based, Ovis aries. The conditions noted are these: Xenopus laevis oocytes expressing sheep PEPT1, pH 5.5.
Series [5] relates to PEPT1. Description: Drug uptake in Xenopus laevis oocytes expressing chicken PEPT1 measured at pH 6 and -60 mV by two-electrode voltage-clamp electrophysiology. The format is ADME, cell-based, Gallus gallus. To be noted: Xenopus laevis oocytes expressing chicken PEPT1, pH 6.
The test system of series [6] is PEPT1. As to the kind of experiment: Drug uptake in CHO cells expressing chicken PEPT1 measured at pH 6. The format is ADME, cell-based, Gallus gallus. The conditions noted are these: CHO cells expressing chicken PEPT1, pH 6.
Series [7] deals with PEPT1. As to the kind of experiment: Drug uptake in human HeLa cells expressing monkey PEPT1 measured at pH 6. In kind it is ADME, cell-based, Macaca mulatta. The conditions noted are these: rhesus monkey, HeLa cells expressing monkey PEPT1, pH 6.
Series [8] relates to PEPT1. As to the kind of experiment: Drug uptake in CHO cells expressing pig PEPT1 measured at pH 6. In kind it is ADME, cell-based, Sus scrofa. The conditions noted are these: CHO cells expressing pig PEPT1, pH 6.
For series [9], the system named is PEPT1. Description: Drug uptake in Xenopus laevis oocytes expressing salmon PEPT1 measured at pH 6.5 and -60 mV by two-electrode voltage-clamp electrophysiology. The format is ADME, cell-based. The conditions noted are these: salmonidae, Xenopus laevis oocytes expressing salmon PEPT1, pH 6.5.
Substrate in series [10]: CN(CC(=O)O)C(=O)CN
Description: Drug uptake in human HeLa cells expressing human PEPT1 measured at pH 6. In kind it is ADME, cell-based.

Substrate in series [11]: CN(CC(=O)O)C(=O)CN
As to the kind of experiment: Activity at human recombinant PEPT1 expressed in Pichia pastoris GS115 after 30s by dual-channel liquid scintillation counting analysis. In kind it is ADME. In a few lines:
(§1)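 [3H]GlySar concentration series 0.005-10 mM, 30-s uptake at 24°C in 100 mM potassium phosphate pH 6.5. Cells come from His+Mut+ GS115 transformants induced 20-24 h in methanol medium. Uptake is normalised to OD600. Data are fitted to Michaelis-Menten plus a first-order nonsaturable term (Kd), weighting unity. Parameters are mean ± SE (n=9).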

Substrate in series [12]: CN(CC(=O)O)C(=O)CN
As to the kind of experiment: Drug uptake in Xenopus laevis oocytes expressing rat PEPT1 measured at pH 6. In kind it is ADME, cell-based.

Substrate in series [13]: CN(CC(=O)O)C(=O)CN
Description: Activity at rat recombinant PEPT1 expressed in Pichia pastoris GS115 after 30s by dual-channel liquid scintillation counting analysis. The format is ADME. The method in brief:
as §1

Substrate in series [14]: CN(CC(=O)O)C(=O)CN
Description: Drug uptake in Xenopus laevis oocytes expressing mouse PEPT1 measured at pH 5.5 and -60 mV by two-electrode voltage-clamp electrophysiology. In kind it is ADME, cell-based.

Substrate in series [15]: CN(CC(=O)O)C(=O)CN
As to the kind of experiment: Activity at mouse recombinant PEPT1 expressed in Pichia pastoris GS115 after 30s by dual-channel liquid scintillation counting analysis. The format is ADME. In a few lines:
as §1

Take `CN(CC(=O)O)C(=O)CN` [GLYCYLSARCOSINE] (H-Gly-[Sar]-OH): the selectivity ratio in the series on PEPT1 [1] was found to be 2.9. The Ratio in series [2] is recorded as 5.4. Moreover, the Michaelis constant (Km) in series [3] stood at 1900 µM; with PEPT1 [4], 610 µM; in the series with PEPT1 [5], 470 µM; in the series on PEPT1 [6], 2600 µM; in the series on PEPT1 [7] it was 350 µM; in the series on PEPT1 [8] it was 940 µM. Further, the Km in the series with PEPT1 [9] came out at 500 µM.

B1: Solute carrier family 15 member 1 (Homo sapiens) (protein)
chain: MGMSKSHSFFGYPLSIFFIVVNEFCERFSYYGMRAILILYFTNFISWDDNLSTAIYHTFVALCYLTPILGALIADSWLGKFKTIVSLSIVYTIGQAVTSVSSINDLTDHNHDGTPDSLPVHVVLSLIGLALIALGTGGIKPCVSAFGGDQFEEGQEKQRNRFFSIFYLAINAGSLLSTIITPMLRVQQCGIHSKQACYPLAFGVPAALMAVALIVFVLGSGMYKKFKPQGNIMGKVAKCIGFAIKNRFRHRSKAFPKREHWLDWAKEKYDERLISQIKMVTRVMFLYIPLPMFWALFDQQGSRWTLQATTMSGKIGALEIQPDQMQTVNAILIVIMVPIFDAVLYPLIAKCGFNFTSLKKMAVGMVLASMAFVVAAIVQVEIDKTLPVFPKGNEVQIKVLNIGNNTMNISLPGEMVTLGPMSQTNAFMTFDVNKLTRINISSPGSPVTAVTDDFKQGQRHTLLVWAPNHYQVVKDGLNQKPEKGENGIRFVNTFNELITITMSGKVYANISSYNASTYQFFPSGIKGFTISSTEIPPQCQPNFNTFYLEFGSAYTYIVQRKNDSCPEVKVFEDISANTVNMALQIPQYFLLTCGEVVFSVTGLEFSYSQAPSNMKSVLQAGWLLTVAVGNIIVLIVAGAGQFSKQWAEYILFAALLLVVCVIFAIMARFYTYINPAEIEAQFDEDEKKNRLEKSNPYFMSGANSQKQM
As for B1, the results for the Km in [10] and in series [11] were 290 µM and 860 µM, respectively.

B2: Solute carrier family 15 member 1 (Rattus norvegicus) (protein)
chain: MGMSKSRGCFGYPLSIFFIVVNEFCERFSYYGMRALLVLYFRNFLGWDDDLSTAIYHTFVALCYLTPILGALIADSWLGKFKTIVSLSIVYTIGQAVISVSSINDLTDHDHDGSPNNLPLHVALSMIGLALIALGTGGIKPCVSAFGGDQFEEGQEKQRNRFFSIFYLAINAGSLLSTIITPILRVQQCGIHSQQACYPLAFGVPAALMAVALIVFVLGSGMYKKFQPQGNIMGKVAKCIRFAIKNRFRHRSKAFPKRNHWLDWAKEKYDERLISQIKIMTKVMFLYIPLPMFWALFDQQGSRWTLQATTMTGKIGTIEIQPDQMQTVNAILIVIMVPIVDAVVYPLIAKCGFNFTSLKKMTVGMFLASMAFVVAAIVQVEIDKTLPVFPSGNQVQIKVLNIGNNDMAVYFPGKNVTVAQMSQTDTFMTFDVDQLTSINVSSPGSPGVTTVAHEFEPGHRHTLLVWGPNLYRVVKDGLNQKPEKGENGIRFVSTLNEMITIKMSGKVYENVTSHSASNYQFFPSGQKDYTINTTEIAPNCSSDFKSSNLDFGSAYTYVIRSRASDGCLEVKEFEDIPPNTVNMALQIPQYFLLTCGEVVFSVTGLEFSYSQAPSNMKSVLQAGWLLTVAIGNIIVLIVAEAGHFDKQWAEYVLFASLLLVVCIIFAIMARFYTYINPAEIEAQFDEDEKKKGVGKENPYSSLEPVSQTNM
For the molecule B2, the figures for the Km in [12] and in [13] were 240 µM and 160 µM, respectively.

B3: Solute carrier family 15 member 1 (Mus musculus) (protein)
chain: MGMSKSRGCFGYPLSIFFIVVNEFCERFSYYGMRALLVLYFRNFLGWDDNLSTAIYHTFVALCYLTPILGALIADSWLGKFKTIVSLSIVYTIGQAVISVSSINDLTDHDHNGSPDSLPVHVALSMVGLALIALGTGGIKPCVSAFGGDQFEEGQEKQRNRFFSIFYLAINGGSLLSTIITPILRVQQCGIHSQQACYPLAFGVPAALMAVALIVFVLGSGMYKKFQPQGNIMGKVAKCIGFAIKNRFRHRSKAYPKREHWLDWAKEKYDERLISQIKMVTKVMFLYIPLPMFWALFDQQGSRWTLQATTMNGKIGAIEIQPDQMQTVNAILIVIMVPIVDAVVYPLIAKCGFNFTSLKKMTVGMFLASMAFVVAAIVQVEIDKTLPVFPGGNQVQIKVLNIGNNNMTVHFPGNSVTLAQMSQTDTFMTFDIDKLTSINISSSGSPGVTTVAHDFEQGHRHTLLVWNPSQYRVVKDGLNQKPEKGENGIRFVNTLNEMVTIKMSGKVYENVTSHNASGYQFFPSGEKQYTINTTAVAPTCLTDFKSSNLDFGSAYTYVIRRASDGCLEVKEFEDIPPNTVNMALQIPQYFLLTCGEVVFSVTGLEFSYSQAPSNMKSVLQAGWLLTVAVGNIIVLIVAGAGHFPKQWAEYILFASLLLVVCVIFAIMARFYTYINPAEIEAQFDEDEKKKGIGKENPYSSLEPVSQTNM
For B3, the Michaelis constant (Km) in series [14] was determined as 750 µM; in [15], 300 µM.
